Structures are written as SMILES.

The target in one data set is T1, CYP1A2 (Homo sapiens, UniProt P05177).
T1 sequence (P05177 whole entry): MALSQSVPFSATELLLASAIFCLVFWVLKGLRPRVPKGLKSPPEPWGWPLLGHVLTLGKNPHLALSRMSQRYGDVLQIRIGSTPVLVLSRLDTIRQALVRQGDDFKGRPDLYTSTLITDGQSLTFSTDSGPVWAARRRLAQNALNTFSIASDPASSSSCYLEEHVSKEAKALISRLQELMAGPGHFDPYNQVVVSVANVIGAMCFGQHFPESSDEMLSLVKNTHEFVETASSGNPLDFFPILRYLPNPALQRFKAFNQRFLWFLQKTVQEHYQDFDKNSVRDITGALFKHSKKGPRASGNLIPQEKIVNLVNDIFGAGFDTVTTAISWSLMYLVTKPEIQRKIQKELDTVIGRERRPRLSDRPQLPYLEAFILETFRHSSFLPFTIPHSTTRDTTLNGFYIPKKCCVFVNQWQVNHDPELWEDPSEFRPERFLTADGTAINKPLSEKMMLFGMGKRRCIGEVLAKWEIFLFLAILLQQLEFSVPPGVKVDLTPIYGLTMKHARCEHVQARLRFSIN
The data set is described as follows: Inhibition of CYP1A2 (unknown origin)-mediated phenaceten demethylation to acetaminophen at 10 uM relative to control. It is filed as ADME. The settings on record: probe phenacetin (printed: phenaceten).

Data set [1] is described as follows: Oral bioavailability in Sprague-Dawley rat at 2 mg/kg by LC-MS/MS analysis. It is filed as ADME, organism-based. The settings on record: in vivo.
Data set [2] can be described thus: Half life in Sprague-Dawley rat at 1 mg/kg, iv by LC-MS/MS analysis. The data set is classed as ADME, organism-based. Set-up: dose 1 mg/kg, route intravenous. The following applies: in vivo.
Data set [3] in a line: Aqueous solubility in potassium phosphate buffer at pH 5.5 after 24 hrs by HPLC analysis. It is filed as physicochemical. The settings on record: pH 5.5, 24 h.
Another data set has as its target CYP2D6 (Homo sapiens, UniProt P10635). The data set is described as follows: Inhibition of CYP2D6 (unknown origin)-mediated bufuralol hydroxylation to 4'-Hydroxybufuralol at 10 uM relative to control. It is filed as ADME. The following applies: probe bufuralol.
The nature of data set [4]: Clearance in Sprague-Dawley rat at 1 mg/kg, iv by LC-MS/MS analysis. The data set is classed as ADME, organism-based. Further details: dose 1 mg/kg, route intravenous. The settings on record: in vivo.
Data set [5] in a line: Half life in human liver microsomes. It is filed as ADME, Microsome.
The nature of data set [6]: Cmax in Sprague-Dawley rat at 1 mg/kg, iv by LC-MS/MS analysis. It is filed as ADME, organism-based. Set-up: dose 1 mg/kg, route intravenous. The following applies: in vivo.
The nature of data set [7]: Inhibition of PKA (unknown origin) after 70 mins by luminescence assay. Set-up: species or system Homo sapiens.
Data set [8] is described as follows: Inhibition of ROCK-mediated myosin light chain bisphosphorylation in rat A7R5 cells after 1 hr by fluorescence assay in presence of L-alpha-lysophosphatidic acid. The data set is classed as cell-based. The gist of the method:
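A7r5 cells in 20% FBS DMEM, plated 5000/well overnight, serum-starved 4 h in 0.05% FBS DMEM; compound 13333 nM to 18 nM final for 1 h, then 10 μM LPA 10 min; fixed, permeabilized, anti-ppMLC plus IR800 secondary; infrared scan, ppMLC signal normalized to TO-PRO-3 nuclear signal. IC50 as mean of two or more experiments.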

Data set [9] is described as follows: AUC in Sprague-Dawley rat at 1 mg/kg, iv by LC-MS/MS analysis. Further details: dose 1 mg/kg, route intravenous. The settings on record: Sprague-Dawley, plasma. The data set is classed as ADME, organism-based, Plasma.
The next data set addresses CYP3A4 (Homo sapiens, UniProt P08684). Nature of the data set: Inhibition of CYP3A4 (unknown origin)-mediated midazolam hydroxylation to 1'-Hydroxymidazolam at 10 uM relative to control. It is filed as ADME. The settings on record: probe midazolam.
The nature of data set [10]: Volume of distribution in Sprague-Dawley rat at 1 mg/kg, iv by LC-MS/MS analysis. The following applies: in vivo. Further details: dose 1 mg/kg, route intravenous. It is filed as ADME, organism-based.
Another data set has as its target CYP2C9 (Homo sapiens, UniProt P11712). The data set is described as follows: Inhibition of CYP2C9 (unknown origin)-mediated tolbutamide hydroxylation to hydroxy tolbutamide at 10 uM relative to control. The data set is classed as ADME. The settings on record: probe tolbutamide.
For data set [11], the target named is Rho-associated protein kinase 1 (Homo sapiens, UniProt Q13464). Nature of the data set: Inhibition of ROCK1 (unknown origin) after 4 hrs by HTRF assay.
In data set [12] the target is Rho-associated protein kinase 2 (Homo sapiens, UniProt O75116). Nature of the data set: Inhibition of ROCK2 (unknown origin) after 4 hrs by HTRF assay.
The target in a further data set is MAP kinase p38 (Homo sapiens, UniProt O15264+Q15759+Q16539+P53778). Nature of the data set: Inhibition of p38 (unknown origin) using biotinylated Flag-ATF2 as substrate after 30 mins by HTRF assay. It is filed as protein assay.
Data set [13] deals with Mitogen-activated protein kinase 10 (Homo sapiens, UniProt P53779). Nature of the data set: Inhibition of JNK3 alpha1 (unknown origin) using biotinylated Flag-ATF2 as substrate after 15 mins by HTRF assay.
Sequence of Mitogen-activated protein kinase 10 (P53779 whole entry): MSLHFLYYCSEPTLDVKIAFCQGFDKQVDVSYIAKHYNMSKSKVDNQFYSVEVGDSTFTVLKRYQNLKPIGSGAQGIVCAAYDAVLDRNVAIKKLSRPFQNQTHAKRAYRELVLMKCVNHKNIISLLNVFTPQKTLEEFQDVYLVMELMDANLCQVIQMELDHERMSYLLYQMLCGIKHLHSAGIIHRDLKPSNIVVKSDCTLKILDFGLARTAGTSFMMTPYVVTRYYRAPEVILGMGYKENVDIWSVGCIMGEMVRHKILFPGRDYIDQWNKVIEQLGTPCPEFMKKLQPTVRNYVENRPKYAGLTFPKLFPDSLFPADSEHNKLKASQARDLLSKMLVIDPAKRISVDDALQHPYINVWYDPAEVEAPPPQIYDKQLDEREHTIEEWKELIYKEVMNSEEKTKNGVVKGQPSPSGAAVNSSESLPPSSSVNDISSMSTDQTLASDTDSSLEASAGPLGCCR

Sequence of CYP3A4 (P08684 whole entry): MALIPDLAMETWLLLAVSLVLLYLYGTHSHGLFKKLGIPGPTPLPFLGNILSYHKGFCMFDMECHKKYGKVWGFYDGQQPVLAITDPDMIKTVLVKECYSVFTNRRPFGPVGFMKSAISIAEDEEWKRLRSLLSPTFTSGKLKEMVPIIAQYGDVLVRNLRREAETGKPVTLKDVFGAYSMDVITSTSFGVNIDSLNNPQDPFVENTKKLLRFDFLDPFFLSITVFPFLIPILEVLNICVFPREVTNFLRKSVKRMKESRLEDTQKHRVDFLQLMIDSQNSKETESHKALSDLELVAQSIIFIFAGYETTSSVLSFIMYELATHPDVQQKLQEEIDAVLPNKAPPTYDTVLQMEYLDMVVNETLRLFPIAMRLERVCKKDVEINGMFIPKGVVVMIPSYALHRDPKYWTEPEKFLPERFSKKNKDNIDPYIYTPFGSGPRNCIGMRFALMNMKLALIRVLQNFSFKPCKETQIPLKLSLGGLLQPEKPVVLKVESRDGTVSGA
Sequence of CYP2D6 (P10635 whole entry): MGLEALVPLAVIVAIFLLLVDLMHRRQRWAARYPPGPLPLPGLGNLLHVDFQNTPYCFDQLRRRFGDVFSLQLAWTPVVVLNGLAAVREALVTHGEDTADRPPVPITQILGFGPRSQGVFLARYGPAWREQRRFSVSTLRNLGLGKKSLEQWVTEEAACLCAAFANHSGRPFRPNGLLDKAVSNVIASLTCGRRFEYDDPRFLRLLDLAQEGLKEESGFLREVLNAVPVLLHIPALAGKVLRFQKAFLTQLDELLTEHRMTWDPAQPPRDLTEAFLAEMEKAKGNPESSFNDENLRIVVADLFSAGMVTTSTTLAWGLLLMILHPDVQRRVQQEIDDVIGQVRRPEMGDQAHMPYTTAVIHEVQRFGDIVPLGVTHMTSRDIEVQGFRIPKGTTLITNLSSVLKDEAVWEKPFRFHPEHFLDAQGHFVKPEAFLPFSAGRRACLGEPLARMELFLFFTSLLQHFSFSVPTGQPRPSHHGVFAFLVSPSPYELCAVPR
Sequence of Rho-associated protein kinase 1 (Q13464 whole entry): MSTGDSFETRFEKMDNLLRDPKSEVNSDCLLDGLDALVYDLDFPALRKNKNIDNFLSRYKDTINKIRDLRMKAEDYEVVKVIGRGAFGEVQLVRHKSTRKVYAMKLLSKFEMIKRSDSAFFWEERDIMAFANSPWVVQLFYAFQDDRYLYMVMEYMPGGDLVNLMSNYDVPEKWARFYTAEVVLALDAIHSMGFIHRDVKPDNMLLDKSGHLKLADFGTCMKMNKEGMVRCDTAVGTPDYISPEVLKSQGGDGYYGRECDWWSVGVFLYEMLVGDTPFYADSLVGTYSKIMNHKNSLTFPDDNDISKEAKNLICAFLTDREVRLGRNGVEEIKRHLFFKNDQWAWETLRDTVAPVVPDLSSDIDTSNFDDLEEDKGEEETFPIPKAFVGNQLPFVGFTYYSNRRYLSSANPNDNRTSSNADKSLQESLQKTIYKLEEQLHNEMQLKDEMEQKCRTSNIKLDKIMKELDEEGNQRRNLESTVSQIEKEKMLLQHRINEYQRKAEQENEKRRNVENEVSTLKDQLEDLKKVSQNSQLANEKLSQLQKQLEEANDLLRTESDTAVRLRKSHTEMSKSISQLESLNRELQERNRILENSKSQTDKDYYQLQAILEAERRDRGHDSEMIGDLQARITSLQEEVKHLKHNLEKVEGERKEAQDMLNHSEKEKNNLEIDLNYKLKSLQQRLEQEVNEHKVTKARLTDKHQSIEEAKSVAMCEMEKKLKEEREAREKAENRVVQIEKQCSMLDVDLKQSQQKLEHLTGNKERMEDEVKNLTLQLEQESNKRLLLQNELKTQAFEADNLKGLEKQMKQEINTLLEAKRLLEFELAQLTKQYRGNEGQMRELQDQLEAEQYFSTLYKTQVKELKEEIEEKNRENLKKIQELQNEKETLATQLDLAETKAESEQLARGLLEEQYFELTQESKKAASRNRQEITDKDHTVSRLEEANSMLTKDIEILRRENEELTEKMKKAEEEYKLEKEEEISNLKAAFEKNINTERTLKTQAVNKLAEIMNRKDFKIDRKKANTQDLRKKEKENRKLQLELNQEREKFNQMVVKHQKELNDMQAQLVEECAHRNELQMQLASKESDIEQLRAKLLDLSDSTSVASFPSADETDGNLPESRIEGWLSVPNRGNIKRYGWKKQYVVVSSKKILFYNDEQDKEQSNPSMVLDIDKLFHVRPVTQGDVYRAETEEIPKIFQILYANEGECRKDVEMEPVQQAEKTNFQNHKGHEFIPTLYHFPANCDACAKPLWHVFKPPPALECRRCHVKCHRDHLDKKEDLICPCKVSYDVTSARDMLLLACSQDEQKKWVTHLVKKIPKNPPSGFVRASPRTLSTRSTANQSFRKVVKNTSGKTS
Sequence of Rho-associated protein kinase 2 (O75116 whole entry): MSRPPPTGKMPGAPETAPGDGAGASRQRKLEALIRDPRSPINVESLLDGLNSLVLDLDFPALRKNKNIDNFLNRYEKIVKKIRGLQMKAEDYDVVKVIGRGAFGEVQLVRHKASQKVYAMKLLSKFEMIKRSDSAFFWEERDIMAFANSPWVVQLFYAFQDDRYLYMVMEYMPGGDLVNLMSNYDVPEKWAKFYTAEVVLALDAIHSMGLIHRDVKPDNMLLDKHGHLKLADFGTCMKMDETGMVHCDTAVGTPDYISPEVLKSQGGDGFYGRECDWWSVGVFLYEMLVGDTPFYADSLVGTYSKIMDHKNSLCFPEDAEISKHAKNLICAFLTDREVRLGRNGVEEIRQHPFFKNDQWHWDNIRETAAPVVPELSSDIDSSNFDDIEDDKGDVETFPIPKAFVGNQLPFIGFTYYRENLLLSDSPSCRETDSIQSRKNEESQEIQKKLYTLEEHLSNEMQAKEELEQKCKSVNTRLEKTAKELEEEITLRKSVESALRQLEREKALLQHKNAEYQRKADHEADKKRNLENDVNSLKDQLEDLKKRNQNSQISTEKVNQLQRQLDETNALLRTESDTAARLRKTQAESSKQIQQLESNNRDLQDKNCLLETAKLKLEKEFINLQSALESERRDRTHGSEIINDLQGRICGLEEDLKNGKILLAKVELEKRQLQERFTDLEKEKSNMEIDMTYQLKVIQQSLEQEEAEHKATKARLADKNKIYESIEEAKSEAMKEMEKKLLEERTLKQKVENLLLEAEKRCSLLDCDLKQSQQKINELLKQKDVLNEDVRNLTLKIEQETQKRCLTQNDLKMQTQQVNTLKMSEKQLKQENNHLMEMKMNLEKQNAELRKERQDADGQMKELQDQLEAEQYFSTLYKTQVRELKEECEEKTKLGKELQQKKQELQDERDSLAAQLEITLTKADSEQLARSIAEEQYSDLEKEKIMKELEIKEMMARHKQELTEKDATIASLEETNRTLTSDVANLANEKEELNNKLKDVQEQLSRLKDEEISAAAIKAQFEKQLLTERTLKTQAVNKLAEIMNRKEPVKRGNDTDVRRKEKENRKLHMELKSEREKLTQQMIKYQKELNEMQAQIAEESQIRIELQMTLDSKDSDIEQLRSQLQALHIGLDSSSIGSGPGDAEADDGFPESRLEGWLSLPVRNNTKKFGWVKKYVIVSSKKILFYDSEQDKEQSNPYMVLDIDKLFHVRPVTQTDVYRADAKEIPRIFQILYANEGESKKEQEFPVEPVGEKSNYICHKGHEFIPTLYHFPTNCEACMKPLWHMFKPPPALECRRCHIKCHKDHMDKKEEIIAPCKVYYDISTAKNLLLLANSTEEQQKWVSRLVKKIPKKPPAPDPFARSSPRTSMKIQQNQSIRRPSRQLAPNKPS
Sequence of CYP2C9 (P11712 whole entry): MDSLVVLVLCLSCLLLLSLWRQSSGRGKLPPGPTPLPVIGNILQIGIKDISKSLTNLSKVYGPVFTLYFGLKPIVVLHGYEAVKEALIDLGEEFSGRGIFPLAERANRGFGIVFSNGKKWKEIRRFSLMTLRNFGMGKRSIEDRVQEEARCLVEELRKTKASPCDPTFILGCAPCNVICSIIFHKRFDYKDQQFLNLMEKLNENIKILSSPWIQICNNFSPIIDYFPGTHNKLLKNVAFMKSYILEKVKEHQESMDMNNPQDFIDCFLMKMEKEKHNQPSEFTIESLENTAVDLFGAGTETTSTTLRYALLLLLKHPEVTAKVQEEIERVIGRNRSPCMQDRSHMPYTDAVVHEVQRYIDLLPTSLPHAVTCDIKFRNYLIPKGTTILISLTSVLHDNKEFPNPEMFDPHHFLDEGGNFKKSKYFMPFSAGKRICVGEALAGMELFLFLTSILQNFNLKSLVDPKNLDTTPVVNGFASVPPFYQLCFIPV

On to `CN(C)CCC(NC(=O)Nc1ccc(-c2cn[nH]c2)cc1)c1ccccc1` (stereo not drawn), for which the inhibition at 10 µM on CYP1A2 was -1%; at CYP2D6, 59%; on CYP3A4, 10%; against CYP2C9 it was 16%. Besides, the bioavailability in data set [1] was found to be 0%. Moreover, the half-life in data set [2] is 2.4 h; in data set [5], over 1 h. Besides, the solubility result in [3] is recorded as “soluble”. Besides, the clearance in data set [4] is 91 mL/min/kg. The same compound came in with a Cmax in [6] of 200 nM. The IC50 in data set [7] was 238 nM; in data set [8], 40 nM; in data set [11] it was 6 nM; in [12], 2 nM. This compound came in with an AUC in [9] of 0.5 µM·h. The compound further gave a volume of distribution (Vd) in [10] of 20 L/kg.
As for `COc1cccc(CN(CCN(C)C)C(=O)Nc2ccc(-c3cn[nH]c3)cn2)c1`, the inhibition at 10 µM against CYP1A2 was -21%; against CYP2D6, 51%; against CYP3A4, 8%; against CYP2C9, 5%. Moreover, the solubility entry in [3] is listed as “soluble”. In data set [5], this compound came in with a half-life of 0.283 h. Further, the 50% inhibitory concentration (IC50) in data set [7] was 470 nM; in data set [8], 28 nM; in [11], 10 nM; in data set [12], 2 nM.
On to `COc1cccc(CN(CCN2CCOCC2)C(=O)Nc2ccc(-c3cn[nH]c3)cc2)c1`, for which the inhibition at 10 µM was -37% on CYP1A2, 82% at CYP2D6, 51% against CYP3A4 and 68% at CYP2C9. The bioavailability in [1] is 4%. Also, the 50% inhibitory concentration (IC50) against MAP kinase p38 was over 20000 nM; in [7], 3820 nM; in [8], 138 nM; in data set [13], over 20000 nM; in [11], 58 nM; in data set [12], 13 nM. For the same compound, the half-life is 2.2 h in data set [2] and 0.05 h in [5]. Besides, in data set [3], the solubility entry is on record as “soluble”. This compound had a clearance in data set [4] of 63 mL/min/kg. This compound returned a Cmax in data set [6] of 1200 nM. Moreover, in data set [9], the AUC came out at 0.6 µM·h. In addition, the Vd in data set [10] is 3.5 L/kg.
On to `COc1cccc(CN(CCN2CCCCC2)C(=O)Nc2ccc(-c3cn[nH]c3)cc2)c1`, for which the inhibition at 10 µM at CYP1A2 came to 18%; against CYP2D6, 87%; against CYP3A4, 61%; against CYP2C9 it was 56%. In data set [1], this compound displayed a bioavailability of 0%. The IC50 against MAP kinase p38 is over 20000 nM; in [7], 338 nM; in data set [8] it was 17 nM; in [13] it was over 20000 nM; in data set [11] it was 14 nM; in [12], 5 nM. Further, the half-life in data set [2] was 1 h; in [5] it was 0.183 h. Also, the solubility result in data set [3] is reported as “soluble”. Moreover, in data set [4], the clearance worked out at 86 mL/min/kg. Moreover, the Cmax in data set [6] stood at 530 nM. This compound displayed an AUC in [9] of 0.4 µM·h. The Vd in data set [10] turned out to be 4.3 L/kg.
In the case of `COc1cccc(C(CCO)NC(=O)Nc2ccc(-c3cn[nH]c3)cc2)c1` (stereo not drawn), the inhibition at 10 µM on CYP1A2 stood at 3%; against CYP2D6 it was 37%; on CYP3A4 it was 37%; against CYP2C9, 67%. In addition, the bioavailability in data set [1] stood at 4%. In addition, the half-life in data set [2] is 0.7 h; in data set [5], 1.87 h. Also, the solubility entry in data set [3] is “soluble”. This compound also came in with a clearance in data set [4] of 5.9 mL/min/kg. The Cmax in data set [6] is 12000 nM. Also, the IC50 in data set [7] came out at 4870 nM; in [8], 40 nM; in data set [11] it was 11 nM; in data set [12], 2 nM. In data set [9], the area under the curve (AUC) worked out at 7.9 µM·h. Also, in data set [10], the Vd is 0.25 L/kg.

Source of the values: ChEMBL document CHEMBL2331531, “Synthesis and biological evaluation of urea derivatives as highly potent and selective rho kinase inhibitors” (J Med Chem, 2013).
